Drawing on ChEMBL document CHEMBL5705899 (Biochem J, 2014), this text covers Activity, inhibition and IC50 for one molecule.

Calls of active or inactive are those of the source. The rule behind the calls is not given here.

Assay [1] concerns the target Mitogen-activated protein kinase kinase kinase 11 (Homo sapiens) (UniProt Q16584). The assay is described as follows: Inhibition of recombinant human N-terminal GST-tagged MLK3 (96 to 386 residues) expressed in baculovirus infected Sf21 cells assessed as remaining activity at 1 uM using MBP as substrate incubated for 30 mins in presence of [gamma-33P]ATP by filter binding method relative to control.

The target in assay [2] is Serine/threonine-protein kinase N2 (Homo sapiens) (UniProt Q16513). The assay is described as follows: Inhibition of recombinant N-terminal His6/FLAG-tagged human PRK2 (501 to 984 residues) expressed in baculovirus infected Sf21 cells assessed as remaining activity at 1 uM using S6 peptide as substrate incubated for 30 mins in presence of [gamma-33P]ATP by filter binding method relative to control.

Assay [3] has as its target Vascular endothelial growth factor receptor 1 (Homo sapiens) (UniProt P17948). In words: Inhibition of recombinant human N-terminal GST-tagged VEGFR1 (784 to 1338 residues) expressed in baculovirus infected Sf21 cells assessed as remaining activity at 1 uM using KKKSPGEYVNIEFG as substrate incubated for 30 mins in presence of [gamma-33P]ATP by filter binding method relative to control.

Assay [4] deals with Mitogen-activated protein kinase 8 (Homo sapiens) (UniProt P45983). In words: Inhibition of recombinant human His6-tagged JNK1 (1 to 384 residues) expressed in baculovirus infected Sf21 cells assessed as remaining activity at 1 uM using ATF2 as substrate incubated for 30 mins in presence of [gamma-33P]ATP by filter binding method relative to control.
The target of assay [5] is Dual specificity tyrosine-phosphorylation-regulated kinase 1A (Homo sapiens) (UniProt Q13627). The assay is described as follows: Inhibition of recombinant human N-terminal GST-tagged DYRK1A (1 to 502 residues) expressed in Escherichia coli assessed as remaining activity at 1 uM using KKISGRLSPIMTEQ as substrate incubated for 30 mins in presence of [gamma-33P]ATP by filter binding method relative to control.

For assay [6], the target named is Ribosomal protein S6 kinase alpha-5 (Homo sapiens) (UniProt O75582). To be noted: Sf21, dose 1.0 µM, time 30.0 min.
Assay [7] addresses CDK2/Cyclin A2 (Homo sapiens) (UniProt P24941+P20248). The assay is described as follows: Inhibition of recombinant human N-terminal GST-tagged CDK2 (2 to 298 residues)/N-terminal GST-tagged Cyclin A2 (171 to 432 residues) expressed in Escherichia coli assessed as remaining activity at 1 uM using YSPTSPSYSPTSPSYSPTSPKKK as substrate incubated for 30 mins in presence of [gamma-33P]ATP by filter binding method relative to control.

For assay [8], the target named is Ephrin type-B receptor 4 (Homo sapiens) (UniProt P54760). The assay is described as follows: Inhibition of human EPHB4 at 1 uM using polyEY as substrate in presence of 33P-ATP by ProQinase assay.
Assay [9] deals with Protein-tyrosine kinase 6 (Homo sapiens) (UniProt Q13882). The assay is described as follows: Inhibition of human BRK at 1 uM using polyEy as substrate in presence of 33P-ATP by ProQinase assay.
The target of assay [10] is Tyrosine-protein kinase receptor UFO (Homo sapiens) (UniProt P30530). The assay is described as follows: Inhibition of human AXL at 1 uM using polyEy as substrate in presence of 33P-ATP by ProQinase assay.
In assay [11] the target is Protein kinase C delta type (Homo sapiens) (UniProt Q05655). The assay is described as follows: Inhibition of human PKCdelta at 1 uM using 3xChocktide-PKC as substrate in presence of 33P-ATP by ProQinase assay.
For assay [12], the target named is CDK1/Cyclin E (Homo sapiens) (UniProt P06493+P24864). The assay is described as follows: Inhibition of human CDK1/Cyclin E1at 1 uM using RBER-CHKtide as substrate in presence of 33P-ATP by ProQinase assay. It is filed as protein-complex assay.
The target in assay [13] is Ephrin type-B receptor 3 (Homo sapiens) (UniProt P54753). The assay is described as follows: Inhibition of human EPHB3 at 1 uM using polyEY as substrate in presence of 33P-ATP by ProQinase assay.
For assay [14], the target named is Epidermal growth factor receptor (Homo sapiens) (UniProt P00533). In words: Inhibition of human EGFR at 1 uM using RBER-CHKtide as substrate in presence of 33P-ATP by ProQinase assay.
For assay [15], the target named is Mitogen-activated protein kinase kinase kinase 20 (Homo sapiens) (UniProt Q9NYL2). The assay is described as follows: Inhibition of human ZAK at 1 uM using MBP as substrate in presence of 33P-ATP by ProQinase assay.
The target of assay [16] is Serine/threonine-protein kinase 26 (Homo sapiens) (UniProt Q9P289). The assay is described as follows: Inhibition of human MST4 at 1 uM using RB-CTF as substrate in presence of 33P-ATP by ProQinase assay.
Assay [17] addresses Rho-associated protein kinase 2 (Homo sapiens) (UniProt O75116). The assay is described as follows: Inhibition of human ROCK2 at 1 uM using RB-S6P as substrate in presence of 33P-ATP by ProQinase assay.
The target of assay [18] is Serine/threonine-protein kinase 33 (Homo sapiens) (UniProt Q9BYT3). In words: Inhibition of human STK33 at 1 uM using RBER-CHKtide as substrate in presence of 33P-ATP by ProQinase assay.
The species named for another assay is Homo sapiens. In words: Inhibition of human CDK1/CycA2 at 1 uM using RBER-CHKtide as substrate in presence of 33P-ATP by ProQinase assay.
For assay [19], the target named is Dual specificity mitogen-activated protein kinase kinase 1 (Homo sapiens) (UniProt Q02750). In words: Inhibition of human MEK1 at 1 uM using ERK2-KR as substrate in presence of 33P-ATP by ProQinase assay.
In assay [20] the target is PI3-kinase p110-alpha/p85-alpha (Homo sapiens) (UniProt P27986+P42336). In words: Inhibition of recombinant human N-terminal His6-tagged PI3Kalpha (2 to 1068 residues)/p85A (1 to 724 residues) expressed in baculovirus expression system at 1 uM using diC8 PIP2 as substrate incubated for 80 mins by ADP-Glo assay. Background: In ADP-Glo the light output rises with the ADP produced.

Assay [21] addresses Phosphatidylinositol 4-phosphate 5-kinase type-1 gamma (Homo sapiens, UniProt O60331). The assay is described as follows: Inhibition of PIP5K1C (unknown origin) using D-myo-PIP as substrate incubated for 45 mins by ADP-Glo assay. The procedure, abridged:
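Substrates were 14 μM PtdIns 4-phosphate and 20 μM ATP, with inhibitor at varying concentrations. Reactions ran 45 min at ambient temperature, then luminescence detection was done as for the PI4K assays.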

The subject of a further assay is U2OS. The assay is described as follows: Inhibition of PI3K in human U2OS cells expressing FLAG-tagged SGK3 assessed as reduction in NDRG1 phosphorylation at T346 residues at 0.01 to 1 uM 1 hr by immunoblot analysis. It is filed as cell-based. The note with it: dose 0.01-1 µM. The method, boiled down:
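Flp-In T-REx U2OS cells were grown in McCoy medium with 10% FBS. Expression of C-terminally FLAG-tagged full-length SGK3 was induced with 0.01 mg/ml doxycycline for 24 h. Cells were treated with inhibitor for 1 h and lysed in phosphatase-inhibitor buffer. Lysates were cleared at 16000 g for 10 min at 4°C, protein was measured by Bradford, and phosphorylation was read by immunoblot with ECL detection.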

Serine/threonine-protein kinase 26 (Homo sapiens), sequence (Q9P289 2-416 limits assumed): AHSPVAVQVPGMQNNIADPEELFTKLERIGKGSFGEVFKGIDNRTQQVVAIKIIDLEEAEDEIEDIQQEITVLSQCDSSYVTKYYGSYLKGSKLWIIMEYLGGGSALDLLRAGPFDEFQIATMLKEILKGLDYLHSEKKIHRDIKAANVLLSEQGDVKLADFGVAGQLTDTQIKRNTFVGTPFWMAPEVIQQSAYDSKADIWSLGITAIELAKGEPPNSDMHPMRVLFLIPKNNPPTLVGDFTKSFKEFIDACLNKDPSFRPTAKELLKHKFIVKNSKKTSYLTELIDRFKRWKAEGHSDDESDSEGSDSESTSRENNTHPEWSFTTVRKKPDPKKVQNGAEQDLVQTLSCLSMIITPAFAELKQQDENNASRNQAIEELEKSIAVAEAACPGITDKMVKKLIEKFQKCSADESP
Tyrosine-protein kinase receptor UFO (Homo sapiens), sequence (P30530 whole entry): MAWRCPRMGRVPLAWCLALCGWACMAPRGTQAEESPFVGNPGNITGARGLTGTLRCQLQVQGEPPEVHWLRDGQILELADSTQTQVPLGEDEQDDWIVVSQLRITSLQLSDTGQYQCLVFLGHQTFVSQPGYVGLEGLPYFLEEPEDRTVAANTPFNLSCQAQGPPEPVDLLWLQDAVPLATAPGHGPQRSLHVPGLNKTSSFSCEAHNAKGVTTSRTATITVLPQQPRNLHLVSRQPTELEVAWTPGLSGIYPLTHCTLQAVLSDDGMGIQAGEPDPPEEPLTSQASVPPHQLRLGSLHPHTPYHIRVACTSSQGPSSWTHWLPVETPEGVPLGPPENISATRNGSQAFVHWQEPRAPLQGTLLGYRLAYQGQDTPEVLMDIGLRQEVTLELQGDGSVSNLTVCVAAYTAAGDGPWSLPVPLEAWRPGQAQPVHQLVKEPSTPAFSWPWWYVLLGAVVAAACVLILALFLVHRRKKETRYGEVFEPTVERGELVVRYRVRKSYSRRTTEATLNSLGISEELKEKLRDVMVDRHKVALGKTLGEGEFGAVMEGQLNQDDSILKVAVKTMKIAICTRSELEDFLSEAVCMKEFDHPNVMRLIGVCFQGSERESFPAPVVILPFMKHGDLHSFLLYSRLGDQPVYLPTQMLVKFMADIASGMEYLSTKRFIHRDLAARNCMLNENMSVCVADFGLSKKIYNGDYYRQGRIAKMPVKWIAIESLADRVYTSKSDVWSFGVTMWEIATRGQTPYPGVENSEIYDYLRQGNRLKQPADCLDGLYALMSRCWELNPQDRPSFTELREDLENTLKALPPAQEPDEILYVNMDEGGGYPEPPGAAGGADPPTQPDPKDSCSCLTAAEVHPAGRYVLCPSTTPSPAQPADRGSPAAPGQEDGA
Ribosomal protein S6 kinase alpha-5 (Homo sapiens), sequence (O75582 whole entry, looked up, the tested form may be a part): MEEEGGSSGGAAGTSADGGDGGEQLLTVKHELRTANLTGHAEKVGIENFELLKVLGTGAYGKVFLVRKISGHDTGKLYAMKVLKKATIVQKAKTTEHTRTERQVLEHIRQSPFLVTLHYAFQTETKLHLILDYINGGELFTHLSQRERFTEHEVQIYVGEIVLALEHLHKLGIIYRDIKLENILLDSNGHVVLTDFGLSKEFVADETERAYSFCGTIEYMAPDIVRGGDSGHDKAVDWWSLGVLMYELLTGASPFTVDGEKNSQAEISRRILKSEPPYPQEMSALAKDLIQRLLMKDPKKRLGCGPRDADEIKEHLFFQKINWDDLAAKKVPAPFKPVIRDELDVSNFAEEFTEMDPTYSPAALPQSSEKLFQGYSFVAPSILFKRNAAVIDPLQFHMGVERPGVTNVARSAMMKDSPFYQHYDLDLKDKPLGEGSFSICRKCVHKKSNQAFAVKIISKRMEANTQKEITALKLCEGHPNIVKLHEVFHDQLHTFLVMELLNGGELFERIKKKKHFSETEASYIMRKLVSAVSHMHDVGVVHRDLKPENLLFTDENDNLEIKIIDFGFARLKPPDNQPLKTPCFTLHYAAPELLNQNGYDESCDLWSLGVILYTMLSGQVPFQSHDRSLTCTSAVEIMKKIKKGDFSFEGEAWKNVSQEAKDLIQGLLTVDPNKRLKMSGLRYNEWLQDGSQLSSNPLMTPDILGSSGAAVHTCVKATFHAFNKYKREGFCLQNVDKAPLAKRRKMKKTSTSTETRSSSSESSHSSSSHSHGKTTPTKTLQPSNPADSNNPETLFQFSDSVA
CDK1/Cyclin E (Homo sapiens), sequence (P06493 whole entry, looked up): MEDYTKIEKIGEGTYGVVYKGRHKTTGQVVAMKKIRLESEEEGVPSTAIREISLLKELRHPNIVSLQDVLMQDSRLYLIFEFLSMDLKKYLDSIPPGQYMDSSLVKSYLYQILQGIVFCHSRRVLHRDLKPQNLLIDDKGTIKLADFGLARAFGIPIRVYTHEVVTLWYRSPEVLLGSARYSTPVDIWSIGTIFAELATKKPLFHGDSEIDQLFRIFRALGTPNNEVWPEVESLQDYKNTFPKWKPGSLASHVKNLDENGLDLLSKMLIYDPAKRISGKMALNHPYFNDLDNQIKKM
CDK1/Cyclin E (Homo sapiens), sequence (P24864 whole entry, looked up): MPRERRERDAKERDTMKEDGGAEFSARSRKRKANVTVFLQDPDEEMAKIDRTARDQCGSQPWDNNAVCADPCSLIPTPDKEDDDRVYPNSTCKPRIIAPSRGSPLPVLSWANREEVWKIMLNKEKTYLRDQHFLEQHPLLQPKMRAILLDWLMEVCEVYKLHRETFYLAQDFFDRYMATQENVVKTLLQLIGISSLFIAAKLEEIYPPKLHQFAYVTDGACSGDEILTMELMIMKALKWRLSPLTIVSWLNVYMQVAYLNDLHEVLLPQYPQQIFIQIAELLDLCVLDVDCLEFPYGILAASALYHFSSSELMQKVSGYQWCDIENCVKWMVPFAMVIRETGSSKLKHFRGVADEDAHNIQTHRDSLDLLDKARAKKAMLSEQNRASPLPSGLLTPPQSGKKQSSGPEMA
Mitogen-activated protein kinase 8 (Homo sapiens), sequence (P45983 whole entry, the tested form may be a part): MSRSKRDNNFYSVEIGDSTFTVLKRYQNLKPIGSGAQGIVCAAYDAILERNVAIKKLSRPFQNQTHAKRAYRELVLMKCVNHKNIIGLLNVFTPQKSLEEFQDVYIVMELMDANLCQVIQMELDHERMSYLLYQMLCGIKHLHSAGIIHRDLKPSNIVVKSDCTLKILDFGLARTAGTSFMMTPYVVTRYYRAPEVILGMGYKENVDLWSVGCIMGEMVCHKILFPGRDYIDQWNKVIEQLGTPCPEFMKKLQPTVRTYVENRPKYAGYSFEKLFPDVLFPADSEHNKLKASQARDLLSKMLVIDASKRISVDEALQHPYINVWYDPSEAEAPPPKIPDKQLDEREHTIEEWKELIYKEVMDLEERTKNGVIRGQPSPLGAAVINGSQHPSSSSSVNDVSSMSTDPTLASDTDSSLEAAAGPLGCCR
Protein-tyrosine kinase 6 (Homo sapiens), sequence (Q13882 whole entry, looked up): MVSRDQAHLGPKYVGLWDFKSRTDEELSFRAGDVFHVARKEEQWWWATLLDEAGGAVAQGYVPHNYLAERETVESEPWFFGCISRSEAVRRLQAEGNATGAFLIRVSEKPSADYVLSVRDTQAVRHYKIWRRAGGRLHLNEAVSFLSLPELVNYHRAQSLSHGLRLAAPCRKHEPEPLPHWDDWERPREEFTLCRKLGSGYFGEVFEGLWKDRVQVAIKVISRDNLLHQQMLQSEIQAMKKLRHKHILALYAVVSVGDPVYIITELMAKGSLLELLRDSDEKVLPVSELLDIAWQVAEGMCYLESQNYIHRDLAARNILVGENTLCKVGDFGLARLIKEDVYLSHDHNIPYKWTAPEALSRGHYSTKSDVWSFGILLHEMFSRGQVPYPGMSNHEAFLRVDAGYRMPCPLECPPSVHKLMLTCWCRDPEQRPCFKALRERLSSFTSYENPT
Mitogen-activated protein kinase kinase kinase 11 (Homo sapiens), sequence (Q16584 whole entry, looked up, the tested form may be a part): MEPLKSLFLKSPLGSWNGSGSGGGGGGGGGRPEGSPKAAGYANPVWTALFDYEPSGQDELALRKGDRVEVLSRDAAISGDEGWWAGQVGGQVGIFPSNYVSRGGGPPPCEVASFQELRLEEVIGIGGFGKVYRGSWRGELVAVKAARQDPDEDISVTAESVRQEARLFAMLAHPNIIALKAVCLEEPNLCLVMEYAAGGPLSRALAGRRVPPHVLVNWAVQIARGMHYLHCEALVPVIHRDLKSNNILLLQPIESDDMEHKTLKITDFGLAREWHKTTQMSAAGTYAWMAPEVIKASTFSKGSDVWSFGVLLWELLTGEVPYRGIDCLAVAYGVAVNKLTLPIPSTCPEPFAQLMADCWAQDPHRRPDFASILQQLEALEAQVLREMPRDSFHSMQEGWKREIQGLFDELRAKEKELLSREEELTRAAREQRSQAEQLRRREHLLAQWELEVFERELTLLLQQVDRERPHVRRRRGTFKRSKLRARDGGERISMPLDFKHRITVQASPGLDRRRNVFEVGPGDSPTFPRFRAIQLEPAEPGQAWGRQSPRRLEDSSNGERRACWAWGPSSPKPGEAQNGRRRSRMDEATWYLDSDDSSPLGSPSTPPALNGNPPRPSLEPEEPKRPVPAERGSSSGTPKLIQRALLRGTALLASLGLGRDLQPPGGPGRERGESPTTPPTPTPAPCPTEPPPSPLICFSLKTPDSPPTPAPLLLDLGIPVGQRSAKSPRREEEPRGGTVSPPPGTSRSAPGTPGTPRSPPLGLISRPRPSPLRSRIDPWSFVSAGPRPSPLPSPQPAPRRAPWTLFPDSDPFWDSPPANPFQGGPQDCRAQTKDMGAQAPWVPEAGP
Dual specificity mitogen-activated protein kinase kinase 1 (Homo sapiens), sequence (Q02750 whole entry, the tested form may be a part): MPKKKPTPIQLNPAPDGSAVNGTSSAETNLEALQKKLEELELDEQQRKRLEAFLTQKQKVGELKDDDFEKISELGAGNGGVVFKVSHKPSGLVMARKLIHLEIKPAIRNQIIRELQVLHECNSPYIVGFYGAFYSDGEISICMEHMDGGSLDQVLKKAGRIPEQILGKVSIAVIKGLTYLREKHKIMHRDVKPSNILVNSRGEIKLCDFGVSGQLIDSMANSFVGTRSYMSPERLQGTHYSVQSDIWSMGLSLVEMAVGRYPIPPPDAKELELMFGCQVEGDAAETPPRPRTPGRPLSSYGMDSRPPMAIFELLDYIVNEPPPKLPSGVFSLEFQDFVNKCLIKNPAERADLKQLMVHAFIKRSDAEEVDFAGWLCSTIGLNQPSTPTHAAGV

On to `CC(C)(O)CNc1ncc(-c2ccnc(Nc3ccnc(Cl)c3)n2)c(CC2CC2)n1`, for which the Activity came out at 129% in assay [1]; 116% in assay [2]; 113% in [3]; 112% in assay [4]; 105% in assay [5]; 105% in [6]. Further, the Activity in assay [7] amounted to 88%. The inhibition entry in [8], in [9], in [10], in assay [11], in assay [12] and in [13] was “inactive” throughout. The inhibition result (in [14]; in [15]; in [16]; in [17]; in assay [18]; in the assay filed under Homo sapiens) was “inactive” throughout. The inhibition result in assay [19] and in [20] was “inactive” in each case. This molecule also returned an IC50 in assay [21] of 382 nM. In addition, the inhibition entry in the assay with U2OS was “Active”.

For orientation: IC50 means the concentration at which inhibition is half-maximal.
